In the library only some 1.2% were active in any assay of this set; here they are far more common.
GalR3 antag = antagonists of human GalR3 | O60755 | HEK293 GalR3-CNG cAMP membrane potential fluorescence; galR3 body fused to GalR1 C-terminus | inhibition, % at 3 µM | 0.44% of 360,000 active;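 active = inhibition above the screen-wide average plus 3 SD, cut at about 13% in these data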;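 also: forskolin and galanin both at EC90 stimulate the cells; cAMP rise reported by CNG channel membrane potential dye signal; 0% = forskolin plus galanin with DMSO and 100% = forskolin alone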
Target sequence (O60755 1-299 limits assumed): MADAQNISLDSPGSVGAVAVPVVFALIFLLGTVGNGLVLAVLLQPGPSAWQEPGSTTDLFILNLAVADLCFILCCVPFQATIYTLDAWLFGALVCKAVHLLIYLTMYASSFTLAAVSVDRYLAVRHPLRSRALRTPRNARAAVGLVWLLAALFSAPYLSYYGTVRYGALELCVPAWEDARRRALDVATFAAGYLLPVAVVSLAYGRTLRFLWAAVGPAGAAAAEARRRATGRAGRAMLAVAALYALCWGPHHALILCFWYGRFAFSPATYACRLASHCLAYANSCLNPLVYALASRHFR
ASAP1 inh = inhibitors of human ASAP1 ArfGAP activity; Q9ULH1; ASAP1-stimulated ARF1 GTP hydrolysis, GDP FP detection; inhibition, % at 16.5 µM; 0.19% of 360,000 active; AID 624377; in the data active = inhibition above about 25%;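 also: 0% = vehicle with enzyme and substrate and 100% = no enzyme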
Target sequence (Q9ULH1 325-724 limits assumed): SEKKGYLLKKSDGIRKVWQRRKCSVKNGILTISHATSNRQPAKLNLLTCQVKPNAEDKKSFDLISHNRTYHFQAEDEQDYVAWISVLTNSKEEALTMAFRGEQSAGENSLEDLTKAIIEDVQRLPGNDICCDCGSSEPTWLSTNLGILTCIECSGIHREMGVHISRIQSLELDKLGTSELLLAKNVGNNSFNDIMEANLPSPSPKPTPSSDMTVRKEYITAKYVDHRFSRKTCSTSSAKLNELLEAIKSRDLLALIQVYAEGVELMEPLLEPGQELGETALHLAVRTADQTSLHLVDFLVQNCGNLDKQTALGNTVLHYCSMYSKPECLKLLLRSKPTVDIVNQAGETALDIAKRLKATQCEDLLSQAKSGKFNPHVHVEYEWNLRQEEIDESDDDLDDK
Rin1 Abl inh = blocks binding of human Rin1 to Abl. P00519+Q13671. TR-FRET Rin1/Abl binding, biochemical. inhibition, % at 7.35 µM. 0.4% of 360,000 active; in the data active = inhibition above about 5%, passing the limit was not always enough
ARFGAP1 inh = inhibitors of rat ARFGAP1. Q62848. AID 651572. inhibition, % at 16.5 µM. Arfgap1-stimulated ARF1 GTP hydrolysis, GDP FP detection. 0.26% of 360,000 active;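 active = inhibition above a per-plate limit, mean inhibition of low control wells plus 3 SD, cut at about 25% in these data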;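 also: 0% = DMSO wells with enzyme and 100% = wells lacking Arfgap1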
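Replicates: Single well per compound | Assay system: Truncated rat Arfgap1 GAP domain | Control set: No-Arfgap1 wells (100%) versus DMSO full-reaction wells (0%) | Times: Enzyme reaction 120 min at 25 °C after 20 min preincubation | Reagent: Human ARF1(Δ1-17)-GTP substrate | Measured by: Tracer-displacement fluorescence polarization with EDTA stop, 620/688 nm | Measure: Percent inhibition of Arfgap1-stimulated GTP hydrolysis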
Rin1 Abl conf = confirmation of inhibitors of human Rin1-Abl interaction; shares compounds with Rin1 Abl inh; TR-FRET Rin1-Abl binding, purified proteins; inhibition, % at 7.35 µM; 49% of 1,300 active; AID 602124
GFP quencher = GFP fluorescence interference artifact. shares compounds with Rin1 Abl inh. inhibitors/quenchers counterscreen. inhibition, % at 6.75 µM. 8.5% of 1,300 active. AID 602125;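 also: ABL1-eGFP fusion protein alone without its partner RIN1-SBP; 0% = protein with vehicle and 100% = wells lacking protein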
GFP quench DR = GFP fluorescence interference dose response; shares compounds with Rin1 Abl inh; GFP fluorescence interference/quenching counterscreen; IC50, µM; 230 tested, under 10 active; AID 602182; call rule not given here;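 also: ABL1-eGFP fusion protein alone without its RIN1 binding partner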
An asterisk follows results filed as active. Rule as the data show it, unless noted: active = inhibition above about 6.5%; inactive = the rest.

How did CC(C)C[C@@H](COCc1cccc(Cl)c1)N1CCN(C(=O)c2ccc(C(F)(F)F)cc2)CCC1=O do in these assays?
GalR3 antag: -9.1; ASAP1 inh: 4.8; ARFGAP1 inh: -6.6

How did CC(C)n1cc(CN2CCC(C(=O)Nc3cccc(-c4cscn4)c3)CC2)cn1 do in these assays?
GalR3 antag: -6.7; ASAP1 inh: -5.6; Rin1 Abl inh: 10.8*; ARFGAP1 inh: -1.7; Rin1 Abl conf: 23.6*; GFP quencher: 0.6; GFP quench DR: >67.6

Results for CC(=O)NCc1ccc(OCCCN2CCC(C(O)(c3ccccc3)c3ccccc3)CC2)cc1 ?
GalR3 antag: -5.3; ASAP1 inh: 3.8; ARFGAP1 inh: 3.5

How did CCc1cc(=O)oc2cc3occ(C)c3cc12 do in these assays?
GalR3 antag: 1.0; ASAP1 inh: -4.8; Rin1 Abl inh: 10.9*; ARFGAP1 inh: -3.5; Rin1 Abl conf: -1.8; GFP quencher: 1.6

Results for COCCn1nnnc1C(CC(C)C)N1CCN(c2nc3ccccc3s2)CC1 (stereo not given) ?
GalR3 antag: -3.4; ASAP1 inh: 8.0; Rin1 Abl inh: 9.3*; ARFGAP1 inh: 13.3; Rin1 Abl conf: -2.3; GFP quencher: 0.1

How did CCCCN1C(=O)NC2NC(=O)NC21 (stereo not given) do in these assays?
GalR3 antag: -2.9; ASAP1 inh: -0.8; Rin1 Abl inh: 96.7*; ARFGAP1 inh: -0.6; Rin1 Abl conf: 98.7*; GFP quencher: -1.9; GFP quench DR: >67.6

What do the screens show for `CCOC(=O)c1sc(N(Cc2ccccc2)C(=O)COC(=O)c2ccccc2O)nc1C`?
GalR3 antag: -6.3; ASAP1 inh: 2.3; Rin1 Abl inh: 0.4; ARFGAP1 inh: 3.2

What do the screens show for `Cc1ccc(C(=O)N2CCCCC2)cc1S(=O)(=O)N1CCCC1`?
GalR3 antag: -3.0; ASAP1 inh: 17.0; Rin1 Abl inh: 3.9; ARFGAP1 inh: -12.4

Results for O=C(C1CCN(c2ncnc3c2sc2cccc(F)c23)CC1)N1CCOCC1 ?
GalR3 antag: -1.4; ASAP1 inh: 3.3; Rin1 Abl inh: -0.7; ARFGAP1 inh: 0.2

What do the screens show for `Cc1cc(=O)n2nc(N3CCCC(C(=O)N4CCc5ccccc54)C3)sc2n1` (stereo not given)?
Rin1 Abl inh: 12.7*; Rin1 Abl conf: 16.6*; GFP quencher: 0.8

How did O=C(COC(=O)c1ccc([N+](=O)[O-])cc1Cl)Nc1cccnc1Cl do in these assays?
GalR3 antag: -0.8; ASAP1 inh: -23.0; Rin1 Abl inh: 8.7*; ARFGAP1 inh: -1.9; Rin1 Abl conf: 2.7; GFP quencher: 0.4

How did O=C(c1ccccc1)N1CCN(c2ccc(NCc3ccc4c(c3)OCO4)cc2)CC1 do in these assays?
ASAP1 inh: 7.1; Rin1 Abl inh: 12.4*; ARFGAP1 inh: 13.3; Rin1 Abl conf: 12.0*; GFP quencher: -0.5

Results for CCc1ccc(NC(=O)Cn2c(=O)oc3cc(S(=O)(=O)N4CCOCC4)ccc32)cc1 ?
GalR3 antag: 3.1; ASAP1 inh: -7.5; Rin1 Abl inh: 8.1*; ARFGAP1 inh: 8.0; Rin1 Abl conf: 1.5; GFP quencher: -0.6

What do the screens show for `Cc1ccc(S(=O)(=O)N2CCN(C(=O)Cn3cnc4c3c(=O)n(C)c(=O)n4C)CC2)cc1C`?
GalR3 antag: -3.2; ASAP1 inh: 8.8; Rin1 Abl inh: 17.2*; ARFGAP1 inh: 1.8; Rin1 Abl conf: 19.1*; GFP quencher: -0.7; GFP quench DR: >67.6

How did O=S1(=O)CC(N2CC=CC2)CN1Cc1cn(Cc2cccc(C(F)(F)F)c2)nn1 (stereo not given) do in these assays?
GalR3 antag: -5.3; ASAP1 inh: -13.3; ARFGAP1 inh: 5.1

Results for Cc1[nH]c2c(ccc3cccnc32)c1C ?
GalR3 antag: -3.1; ASAP1 inh: -0.7; Rin1 Abl inh: 1.2; ARFGAP1 inh: -2.5

How did C=CCCC1CN(Cc2ccc(OC)cc2)S(=O)(=O)c2c(cccc2N2CCCCC2)O1 (stereo not given) do in these assays?
GalR3 antag: 0.4; ASAP1 inh: 18.8; ARFGAP1 inh: 6.4

What do the screens show for `COc1cccc(C(=O)Nc2cccc(-c3nnc(-c4ccco4)o3)c2)c1`?
GalR3 antag: -0.5; ASAP1 inh: 9.4; Rin1 Abl inh: -3.6; ARFGAP1 inh: 7.2

What do the screens show for `C/C(=N\NC(=O)Cc1csc(N2CCOCC2)n1)c1ccccc1`?
GalR3 antag: -5.2; ASAP1 inh: -9.1; Rin1 Abl inh: -2.8; ARFGAP1 inh: 5.0

How did CC(=O)c1ccc(N(C(=O)c2csnn2)C(C(=O)NC2CCCC2)c2ccccc2)cc1 (stereo not given) do in these assays?
GalR3 antag: -3.9; ASAP1 inh: 11.0; Rin1 Abl inh: 10.6*; ARFGAP1 inh: 5.9; Rin1 Abl conf: 1.6; GFP quencher: -0.3

Results for CCOC(=O)C1=CCN(S(=O)(=O)c2ccc(Br)cc2)C1c1ccc(Br)cc1 (stereo not given) ?
GalR3 antag: -7.7; ASAP1 inh: 8.1; ARFGAP1 inh: 4.0

What do the screens show for `CC(C)(C)n1ncc2c(=O)n(Cc3cccc(Cl)c3)cnc21`?
GalR3 antag: -9.6; ASAP1 inh: -5.8; Rin1 Abl inh: 7.6*; ARFGAP1 inh: -3.7; Rin1 Abl conf: -0.8; GFP quencher: -0.9

How did Cc1ccc2nc(-c3ccc(CN4CCC5(CC4)CNc4ccccc45)cc3)c(-c3ccccc3)nc2c1 do in these assays?
GalR3 antag: -3.9; ASAP1 inh: 8.2; ARFGAP1 inh: 10.2

How did CN(C(=O)c1ccc(NC(=O)Cc2cccc(NC(=O)C3CCN(C(=O)C4CCCC4)CC3)c2)cc1)C1CC1 do in these assays?
GalR3 antag: -6.3; ASAP1 inh: -0.4; Rin1 Abl inh: 20.2*; ARFGAP1 inh: 2.9; Rin1 Abl conf: 28.0*; GFP quencher: 0.1; GFP quench DR: >67.5

Results for COc1ccc(/C=N/NC(=O)Cn2c(Cc3ccc(OC)c(OC)c3)nc3ccccc32)cc1 ?
GalR3 antag: 1.6; ASAP1 inh: -2.0; Rin1 Abl inh: 13.8*; ARFGAP1 inh: 3.4; Rin1 Abl conf: 19.4*; GFP quencher: -1.9; GFP quench DR: >67.5

What do the screens show for `O=c1c(O)c(-c2ccccc2)oc2cc(O)cc(O)c12`?
GalR3 antag: -8.6; ASAP1 inh: 16.7; Rin1 Abl inh: 3.2; ARFGAP1 inh: 15.6

Results for CCCCCCCC[n+]1c(C)n(-c2ccccc2)c2ccc(NC(C)=O)cc21 ?
GalR3 antag: -7.1; ASAP1 inh: 1.4; Rin1 Abl inh: 5.0*; ARFGAP1 inh: 2.0; Rin1 Abl conf: 6.7*; GFP quencher: -0.2

Screening data as filed in PubChem.
